Measured values pooled from the literature.
Each line is one published result; the experiments were not run side by side.
Target: Dual specificity tyrosine-phosphorylation-regulated kinase 4 (DYRK4, Homo sapiens, UniProt Q9NR20)
Residues used in one study (Q9NR20 1-520): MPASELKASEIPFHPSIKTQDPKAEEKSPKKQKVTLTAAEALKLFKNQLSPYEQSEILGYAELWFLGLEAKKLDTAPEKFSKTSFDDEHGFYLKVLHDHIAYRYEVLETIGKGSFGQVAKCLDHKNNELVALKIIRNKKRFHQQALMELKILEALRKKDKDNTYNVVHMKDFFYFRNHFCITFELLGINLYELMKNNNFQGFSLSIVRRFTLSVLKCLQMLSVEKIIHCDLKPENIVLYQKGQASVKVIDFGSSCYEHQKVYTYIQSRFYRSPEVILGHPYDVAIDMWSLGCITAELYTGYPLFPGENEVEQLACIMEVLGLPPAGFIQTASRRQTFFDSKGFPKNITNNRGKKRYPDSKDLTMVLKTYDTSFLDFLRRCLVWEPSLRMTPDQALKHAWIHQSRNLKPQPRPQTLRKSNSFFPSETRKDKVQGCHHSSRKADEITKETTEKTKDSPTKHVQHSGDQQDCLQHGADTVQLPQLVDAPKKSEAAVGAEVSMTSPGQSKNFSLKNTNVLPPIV

SMILES | assay | setting | measurement | value
CC(C)(O)[C@H]1CC[C@H](Nc2ccc3ncc(-c4cccc(C(F)(F)F)c4)n3n2)CC1 | enzyme activity, inhibitor | 1 µM | remaining activity | 97.3%
O=C1Nc2ccc(Cl)cc2C1=Cc1cc(Cl)c(O)c(Cl)c1 | cell-free assay | 0.5 µM | remaining signal | 95.7%
COc1cc2ncnc(Nc3ccc(Oc4ccccc4)cc3C)c2cc1OC | enzyme activity, inhibitor | 1 µM | inhibition | 0%
O=C(Nc1cnn(-c2csc(C(=O)NC3COC3)c2)c1)Nc1ccccc1Cl | enzyme activity, inhibitor | 5 µM | remaining activity | 94.6%
Cn1cnc(Br)c1C1=CN(c2ncnc3[nH]cnc23)CCS1 | enzyme activity, inhibitor, radiometric | 50 nM | inhibition | 14.9%
CC(C)(C)c1nc(-c2cccc(NS(=O)(=O)c3c(F)cccc3F)c2F)c(-c2ccnc(N)n2)s1 | enzyme activity, inhibitor, radiometric | 1 µM | remaining activity | 38%
O=C1NC(=O)c2cc(Nc3ccc(F)cc3)c(Nc3ccc(F)cc3)cc21 | cell-free assay | 0.5 µM | remaining signal | 98.6%
CCCS(=O)(=O)Nc1ccc(F)c(C(=O)c2c[nH]c3ncc(-c4ccc(Cl)cc4)cc23)c1F | enzyme activity, inhibitor | 1 µM | inhibition | < 10%
Cn1cc(-c2cccc(N3CCc4c(sc5c4CC(C)(C)C5)C3=O)c2CO)cc(Nc2ccncn2)c1=O | enzyme activity, inhibitor | 1 µM | inhibition | 2%
COc1cc(-c2cc(-c3ccc(N4CCNCC4)cc3)cnc2C)cc(OC)c1OC | enzyme activity, inhibitor | 0.1 µM | inhibition | 2%
COc1cc2ncnc(Nc3ccc(Oc4ccccc4)c(C)c3C)c2cc1OC | enzyme activity, inhibitor | 1 µM | inhibition | -1%
CC(C)(C)c1nc2c(s1)c1nc(N)ncc1c1ccc(NS(=O)(=O)c3c(F)cccc3F)c(F)c12 | enzyme activity, inhibitor, radiometric | 1 µM | remaining activity | 92%
Cn1cc(-c2cc(F)cc(N3CCn4c(cc5c4CCCC5)C3=O)c2CO)cc(Nc2ccc(N3CCN(C4COC4)CC3)cn2)c1=O | enzyme activity, inhibitor | 0.1 µM | inhibition | 5%
O=C(Nc1cnn(-c2csc(C(=O)NC3COC3)c2)c1)Nc1c(F)cccc1Cl | enzyme activity, inhibitor | 5 µM | remaining activity | 96.2%
